Compound activity: PubChem BioAssay, Broad Institute
DENV2 CPE rescue = DENV2-induced cell death inhibition; DENV2-infected cells, cytopathic effect rescue, plate reader; CPE inhibition, % at 9.99 µM; 350,000 compounds, 1.7% hits; in the data active = CPE inhibition above about 20%, passing the limit was not always enough; tested in BHK-21 cells;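 also: 0% = median of neutral control wells and 100% = median of positive control wells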
Ecoli rRNA inh = selective bacterial rRNA inhibition in E. coli. E. coli WT GFP vs humanized-ribosome RFP mutants, fluorescence, 24 h; active compounds read low; DMSO median 0, no signal -100. GFP signal change (wild-type ribosome), % (concentration not given with the values). 350,000 compounds, 1.6% hits. AID 720706;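 active = significant combined selectivity score with lowered wild-type GFP, culture density cut under 30%, mutant RFP and density less affected; inactive = any of these conditions unmet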
S100A4 MyoIIA = inhibitors of human S100A4 binding to myosin IIA peptide; S100A4/TAMRA-MyoIIA peptide fluorescence polarization; 360,000 compounds, 0.14% hits; inhibition, % at 10.7 µM; AID 652163;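 active = mean inhibition of at least 70% across replicates, with every replicate also reaching that level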
Target sequence (P26447 whole entry, looked up): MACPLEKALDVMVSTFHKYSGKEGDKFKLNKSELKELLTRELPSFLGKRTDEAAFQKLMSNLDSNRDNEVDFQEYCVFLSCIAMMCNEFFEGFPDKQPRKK
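Compound dosing: one dose per compound; test system: human S100A4 monomer with TAMRA-labelled myosin IIA peptide; probe or stimulus: TAMRA-labelled myosin IIA heavy-chain peptide probe, 5 nM; medium: HEPES buffer with Ca2+, pH 7.2; schedule: 5 min incubation before reading; benchmarks: neutral control DMSO, positive control TFP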
MLL AF4-AF9 inh = inhibitors of human MLL-AF4/AF9 interaction; P42568; AlphaScreen, biotin-AF4 peptide binding to FLAG-AF9; inhibition, % at 10 µM; 350,000 compounds, 0.47% hits; AID 651704;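 active = every replicate reaching a set inhibition limit, whatever the replicate mean, cut at about 25% in these data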;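 also: 0% = plate neutral control median and 100% = total signal loss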
Cneo AK release = causes C. neoformans cell lysis; adenylate kinase release luminescence, 4 h; normalised: neutral wells 0, clomiphene wells 100; lysis activity, % at 15 µM; 360,000 compounds, 0.2% hits;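 active = mean lysis activity across replicates of at least 80%, whatever share of replicates individually reach that level; inactive = mean lysis activity below 80%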
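Material – log-phase Cryptococcus neoformans yeast cells · Input – 5 × 10^6 yeast cells/mL · Medium – fresh YPD growth medium · Doses – single compound concentration per well · Timing – static 4 h at 37 °C with compound, 1 h detection · Detection – adenylate kinase release luminescence · Read-out – signal increase indicating cell lysis · Control set – Clomiphene as positive lysis control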
PfHsp90 set2 = inhibits growth of yeast expressing Plasmodium falciparum Hsp90 | AID 504621 | 310,000 compounds, 0.32% hits | S. cerevisiae expressing PfHsp90, BacTiter-Glo ATP, 48 h; yeast lacking PDR1 and PDR3 efflux regulators | inhibition, % at 9.4 µM;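 active = every replicate shows inhibition above about 80%, whatever the replicate mean, limit read from the data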;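 also: 0% = DMSO neutral controls and 100% = 20 µM radicicol positive controls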
An asterisk follows results filed as active. An excerpt weighted towards active compounds, which were near 3.2% of everything screened.

How did CCCNC(=O)C[C@H]1CC[C@@H]2[C@H](COc3ccc(NS(=O)(=O)CC)cc3C(=O)N2C)O1 do in these assays?
DENV2 CPE rescue: -3.6; Ecoli rRNA inh: 7.9; S100A4 MyoIIA: 3.9; MLL AF4-AF9 inh: -1.3; Cneo AK release: -2.2

How did Cc1ccc(N2C(=O)C3C4C=CC(CNC(=S)N5CCN(c6cccc(C)c6)C(C)C5)(O4)C3C2=O)cc1 (stereo not drawn) do in these assays?
DENV2 CPE rescue: -1.4; Ecoli rRNA inh: -2.2; S100A4 MyoIIA: 0.4; MLL AF4-AF9 inh: 3.0; PfHsp90 set2: 104.9*

How did CC(C)NC(=O)N(C)C[C@@H]1Oc2ccc(NC(=O)Cc3cn(C)c4ccccc34)cc2C(=O)N([C@H](C)CO)C[C@H]1C do in these assays?
DENV2 CPE rescue: 51.8*; Ecoli rRNA inh: 0.1; S100A4 MyoIIA: -7.6; MLL AF4-AF9 inh: -0.2; Cneo AK release: 59.8

How did C[C@H](CO)N1C[C@H](C)[C@@H](CN(C)C(=O)Nc2ccccc2)Oc2ncc(C#CC3CC3)cc2C1=O do in these assays?
DENV2 CPE rescue: 1.3; Ecoli rRNA inh: 2.5; S100A4 MyoIIA: 10.1; MLL AF4-AF9 inh: 0.2; Cneo AK release: -1.3

How did O=C1NC[C@H](CCCCN2C[C@H](Cc3ccc(O)cc3)N(CCC3CCCCC3)C(=O)C2=O)N(CCc2ccc(O)cc2)C1=O do in these assays?
DENV2 CPE rescue: 1.5; Ecoli rRNA inh: -24.6*; S100A4 MyoIIA: -4.1; MLL AF4-AF9 inh: -4.1

Results for O=C(c1cccs1)c1ccc(-c2cccs2)s1 ?
PfHsp90 set2: 1.4

What do the screens show for `c1ccc(C(c2ccccc2)c2nc(-c3cccnc3)no2)cc1`?
DENV2 CPE rescue: -8.0; Ecoli rRNA inh: -39.5*; S100A4 MyoIIA: 3.9; MLL AF4-AF9 inh: 3.5; Cneo AK release: -6.9; PfHsp90 set2: -3.5

What do the screens show for `Cc1noc(C)c1S(=O)(=O)Nc1cccc2c1O[C@H](CN(C)C(=O)Nc1ccc3c(c1)OCO3)[C@H](C)CN([C@H](C)CO)C2=O`?
DENV2 CPE rescue: 4.5; Ecoli rRNA inh: 0.8; S100A4 MyoIIA: -10.5; MLL AF4-AF9 inh: -1.1; Cneo AK release: 0.8

How did C[C@@H]1CN([C@@H](C)CO)C(=O)Cc2cc(NC(=O)Cc3cn(C)c4ccccc34)ccc2O[C@H]1CN(C)S(=O)(=O)c1cccs1 do in these assays?
DENV2 CPE rescue: -9.6; Ecoli rRNA inh: -3.8; S100A4 MyoIIA: -32.0; MLL AF4-AF9 inh: 1.0; Cneo AK release: -2.6

What do the screens show for `COCC(=O)N1CC2(CN(Cc3ccccc3Cl)C2)c2c([nH]c3cc(OC)ccc23)[C@@H]1CO`?
DENV2 CPE rescue: 2.5; Ecoli rRNA inh: -4.9; MLL AF4-AF9 inh: 1.5

What do the screens show for `NC(=O)c1c(NC(=O)c2ccccc2C(=O)O)sc2c1CCCC2`?
DENV2 CPE rescue: -4.5; Ecoli rRNA inh: 3.6; S100A4 MyoIIA: -0.7; MLL AF4-AF9 inh: 0.1; Cneo AK release: 0.3; PfHsp90 set2: -27.4

What do the screens show for `CO[C@@H]1CN(C)C(=O)c2cc(NC(=O)C3CCOCC3)ccc2OC[C@H](C)NC[C@H]1C`?
DENV2 CPE rescue: 8.4; Ecoli rRNA inh: 3.5; S100A4 MyoIIA: 17.6; MLL AF4-AF9 inh: -1.3; Cneo AK release: 1.8

How did O=C1C(NS(=O)(=O)c2ccc(Cl)cc2)=C(N2CCCCC2)C(=O)c2ccccc21 do in these assays?
DENV2 CPE rescue: 2.9; Ecoli rRNA inh: -44.6; S100A4 MyoIIA: -2.7; MLL AF4-AF9 inh: 40.3*; PfHsp90 set2: -54.7

Results for O=C(C[C@@H]1CC[C@@H]2[C@H](COC[C@@H](O)CN2Cc2cccc(C(F)(F)F)c2)O1)NCc1ccc(Cl)cc1 ?
DENV2 CPE rescue: -0.4; Ecoli rRNA inh: -54.5; S100A4 MyoIIA: 21.4; MLL AF4-AF9 inh: 2.9; Cneo AK release: 60.4

How did COC(=O)c1ccc(NC(=O)C2CC3CCC2C3)cc1 (stereo not drawn) do in these assays?
DENV2 CPE rescue: 47.5*; Ecoli rRNA inh: -16.4; S100A4 MyoIIA: -2.1; MLL AF4-AF9 inh: -3.2; Cneo AK release: -5.1; PfHsp90 set2: -4.3
